Data: ChEMBL document CHEMBL1121830, “Inhibitors of polyamine biosynthesis. 9. Effects of S-adenosyl-L-methionine analogues on mammalian aminopropyltransferases in vitro and polyamine biosynthesis in transformed lymphocytes” (1981)

Assays:
[1] = target: T1, Spermidine synthase (Rattus norvegicus) (UniProt Q99MI5); test: Compound was tested for its effect on rat prostatic spermidine synthase at 0.1 mM
T1 sequence (whole entry): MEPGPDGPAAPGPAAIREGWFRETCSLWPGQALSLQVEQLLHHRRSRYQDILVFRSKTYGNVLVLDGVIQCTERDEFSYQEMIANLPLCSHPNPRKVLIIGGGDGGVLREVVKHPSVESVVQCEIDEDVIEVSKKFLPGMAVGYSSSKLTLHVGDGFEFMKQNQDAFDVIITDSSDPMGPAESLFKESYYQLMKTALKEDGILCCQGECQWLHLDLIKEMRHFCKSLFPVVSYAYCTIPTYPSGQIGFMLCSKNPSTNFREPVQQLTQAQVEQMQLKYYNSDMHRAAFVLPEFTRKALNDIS
In short: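 Rat prostate spermidine synthase preparation with 20 μM 14C-S-methyladenosylhomocysteamine and 1 mM putrescine, inhibitor at 0.1 mM. Incubation at 37 °C for 15 min; radiolabelled spermidine formed was measured.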

[2] = tested on: spermine synthase (Rattus norvegicus); test: Compound was tested for its effect on rat prostatic spermine synthase at 0.1 mM
Mus musculus [3] = species on record: Mus musculus; test: Effect of the addition of stimulated spermine on the intracellular concentration in concanavalin A stimulated lymphocytes in the absence of compound at 48 hours
Mus musculus [4] = species on record: Mus musculus; test: Effect on spermidine polyamine accumulation in concanavalin A stimulated lymphocytes at 0.05 mM
[5] = tested on: Spermine synthase (Rattus norvegicus); test: Substrate activity for Prostatic spermine synthase product formation in rat
[6] = tested on: spermine synthase (Bos taurus); test: Compound was tested for its effect on Bovine brain spermine synthase at 0.4 mM
[7] = target: T1, Spermidine synthase (Rattus norvegicus); test: Substrate activity for the Bovine brain spermidine synthase product formation; details: Bos taurus; target entry is the homologue from another species
Mus musculus [8] = species on record: Mus musculus; test: Effect of the addition of stimulated spermidine on the intracellular concentration in concanavalin A stimulated lymphocytes in the presence of compound (0.5 mM) and spermine (50 uM) at 48 hours
Mus musculus [9] = species on record: Mus musculus; test: Effect on putrescine polyamine accumulation in concanavalin A stimulated lymphocytes at 0.50 mM
[10] = tested on: spermine synthase (Bos taurus); test: Compound was tested for its effect on Bovine brain spermine synthase at 0.1 mM
Mus musculus [11] = species on record: Mus musculus; test: Effect on putrescine polyamine accumulation in concanavalin A stimulated lymphocytes at 0.20 mM
Mus musculus [12] = species on record: Mus musculus; test: Effect of the addition of stimulated spermine on the intracellular concentration in concanavalin A stimulated lymphocytes in the absence of compound at 24 hours
Mus musculus [13] = species on record: Mus musculus; test: Effect of the addition of stimulated spermidine on the intracellular concentration in concanavalin A stimulated lymphocytes in the absence of compound at 48 hours
[14] = tested on: spermine synthase (Bos taurus); test: Compound was tested for its effect on Bovine brain spermine synthase at 1.0 mM
Mus musculus [15] = species on record: Mus musculus; test: Effect on putrescine polyamine accumulation in concanavalin A stimulated lymphocytes at 0.35 mM
Mus musculus [16] = species on record: Mus musculus; test: Effect of the addition of stimulated spermidine on the intracellular concentration in concanavalin A stimulated lymphocytes in the presence of compound (0.5 mM) and spermidine (50 uM) at 48 hours
Mus musculus [17] = species on record: Mus musculus; test: Effect on putrescine polyamine accumulation in concanavalin A stimulated lymphocytes at 0.02 mM
[18] = target: T1, Spermidine synthase (Rattus norvegicus); test: Substrate activity for Prostatic spermidine synthase product formation in rat
In short: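 Substrate test: 0.13 mM S-methyladenosylhomocysteamine or analogue with 0.6 mM [14C]putrescine (spermidine synthase) or [14C]spermidine (spermine synthase). Enzyme was 1.57 mg rat ventral prostate soluble supernatant protein or 0.09 mg enzyme purified 30-fold from bovine brain soluble fraction. Incubated 20 min at 37 °C, stopped with perchloric acid, and labelled polyamines measured by paper electrophoresis.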

Mus musculus [19] = species on record: Mus musculus; test: Effect on spermidine polyamine accumulation in concanavalin A stimulated lymphocytes at 0.10 mM
Mus musculus [20] = species on record: Mus musculus; test: Effect of the addition of stimulated spermidine on the intracellular concentration in concanavalin A stimulated lymphocytes in the presence of compound (0.5 mM) at 24 hours
Mus musculus [21] = species on record: Mus musculus; test: Effect of the addition of stimulated spermine (50 uM) on the intracellular concentration in concanavalin A stimulated lymphocytes in the absence of compound at 48 hours
Mus musculus [22] = species on record: Mus musculus; test: Effect on putrescine polyamine accumulation in concanavalin A stimulated lymphocytes at 0.05 mM
[23] = tested on: spermine synthase (Bos taurus); test: Compound was tested for its effect on Bovine brain spermine synthase at 0.01 mM
Mus musculus [24] = species on record: Mus musculus; test: Effect of the addition of stimulated spermidine on the intracellular concentration in concanavalin A stimulated lymphocytes in the presence of spermine (50 uM) at 48 hours
Mus musculus [25] = species on record: Mus musculus; test: Effect on spermidine polyamine accumulation in concanavalin A stimulated lymphocytes at 0.02 mM
Mus musculus [26] = species on record: Mus musculus; test: Effect on putrescine polyamine accumulation in concanavalin A stimulated lymphocytes at 0.10 mM
Mus musculus [27] = species on record: Mus musculus; test: Effect of the addition of stimulated spermidine on the intracellular concentration in concanavalin A stimulated lymphocytes in the presence of spermidine (50 uM) at 48 hours
Mus musculus [28] = species on record: Mus musculus; test: Effect of the addition of stimulated spermidine on the intracellular concentration in concanavalin A stimulated lymphocytes in the presence of compound (0.5 mM) and putrescine (50 uM) at 48 hours
Mus musculus [29] = species on record: Mus musculus; test: Effect of the addition of stimulated putrescine on the intracellular concentration in concanavalin A stimulated lymphocytes in the absence of compound at 48 hours
Mus musculus [30] = species on record: Mus musculus; test: Effect of the addition of stimulated spermidine on the intracellular concentration in concanavalin A stimulated lymphocytes in the presence of compound (0.5 mM) at 48 hours

CC(N)CC[S+](C)C[C@H]1O[C@@H](n2cnc3c(N)ncnc32)[C@H](O)[C@@H]1O.[I-] (stereo not given in full)
Activity [1]: 76% | Activity [2]: 66% | Polyamine (Mus musculus [3]): 59.8 pmol/g | Level (Mus musculus [4]): 39.8 pmol/g DNA | Activity [5]: 0% | Activity [6]: 58% | Activity [7]: 25 pmol/min | Polyamine (Mus musculus [8]): 20 pM/g | Level (Mus musculus [9]): 3.5 pmol/g DNA | Activity [10]: 88% | Level (Mus musculus [11]): 6.8 pmol/g DNA | Polyamine (Mus musculus [12]): 38.6 pmol/g | Polyamine (Mus musculus [13]): 90.5 pmol/g | Activity [14]: 23% | Level (Mus musculus [15]): 4.2 pmol/g DNA | Polyamine (Mus musculus [16]): 26.2 pmol/g | Level (Mus musculus [17]): 17.8 pmol/g DNA | Activity [18]: 56 pmol/min | Level (Mus musculus [19]): 38.7 pmol/g DNA | Polyamine (Mus musculus [20]): 17.5 pmol/g | Polyamine (Mus musculus [21]): 98.2 pM/g | Level (Mus musculus [22]): 11 pmol/g DNA | Activity [23]: 102% | Polyamine (Mus musculus [24]): 38.2 pmol/g | Level (Mus musculus [25]): 67.3 pmol/g DNA | Level (Mus musculus [26]): 8.9 pmol/g DNA | Polyamine (Mus musculus [27]): 157 pmol/g | Polyamine (Mus musculus [28]): 21.7 pmol/g | Polyamine (Mus musculus [29]): 13.3 pmol/g | Polyamine (Mus musculus [30]): 19.3 pmol/g
